Measurements reported in ChEMBL document CHEMBL1126705, “16 beta-([18F]fluoro)estrogens: systematic investigation of a new series of fluorine-18-labeled estrogens as potential imaging agents for estrogen-receptor-positive breast tumors” (J Med Chem, 1993).
One block for each compound: values may come before it.

Key:
[1] = Partition coefficient (logP); assay type: physicochemical; settings: octanol/water
In short: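 Octanol/water log P estimated from log k'w measured by reversed-phase HPLC (Minick method) on a C8 silica column.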

[2] = target: T1, Alpha-fetoprotein (Rattus norvegicus) (UniProt P02773); assay: Relative binding affinity for Alphafetoprotein
T1 sequence (whole entry): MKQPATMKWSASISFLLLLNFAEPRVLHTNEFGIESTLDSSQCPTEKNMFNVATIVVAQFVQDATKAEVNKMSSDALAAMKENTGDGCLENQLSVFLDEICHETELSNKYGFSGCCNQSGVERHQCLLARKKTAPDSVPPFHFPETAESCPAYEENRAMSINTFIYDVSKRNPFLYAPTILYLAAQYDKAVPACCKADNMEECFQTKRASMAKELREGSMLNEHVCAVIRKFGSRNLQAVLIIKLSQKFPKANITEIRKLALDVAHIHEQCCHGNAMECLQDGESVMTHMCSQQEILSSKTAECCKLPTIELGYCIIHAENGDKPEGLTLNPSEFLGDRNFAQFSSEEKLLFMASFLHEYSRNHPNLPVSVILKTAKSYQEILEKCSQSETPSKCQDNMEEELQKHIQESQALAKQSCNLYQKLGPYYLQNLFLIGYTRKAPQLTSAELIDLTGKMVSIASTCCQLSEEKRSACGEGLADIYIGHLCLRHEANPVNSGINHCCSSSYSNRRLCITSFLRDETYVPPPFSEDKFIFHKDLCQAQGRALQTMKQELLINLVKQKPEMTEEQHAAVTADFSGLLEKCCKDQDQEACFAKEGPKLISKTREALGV

[3] = target: T2, Sex hormone-binding globulin (Homo sapiens) (UniProt P04278); assay: Relative binding affinity against sex steroid binding protein (SBP)
T2 sequence (whole entry): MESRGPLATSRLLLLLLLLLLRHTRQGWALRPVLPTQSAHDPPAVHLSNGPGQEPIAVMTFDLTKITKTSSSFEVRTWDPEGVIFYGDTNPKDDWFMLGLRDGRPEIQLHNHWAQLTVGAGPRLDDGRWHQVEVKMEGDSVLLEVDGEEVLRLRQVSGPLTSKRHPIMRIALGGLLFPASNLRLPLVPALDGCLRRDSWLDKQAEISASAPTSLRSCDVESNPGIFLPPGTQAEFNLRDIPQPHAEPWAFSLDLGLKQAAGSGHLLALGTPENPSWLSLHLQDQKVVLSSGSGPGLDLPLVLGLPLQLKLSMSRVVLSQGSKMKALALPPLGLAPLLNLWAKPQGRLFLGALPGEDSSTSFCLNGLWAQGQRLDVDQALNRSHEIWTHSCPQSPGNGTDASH

[4] = target: T3, Estrogen receptor (Rattus norvegicus) (UniProt P06211+Q62986)
[5] = target: T3, Estrogen receptor (Rattus norvegicus); remark: listed apart in the source
[6] = tested on: Rattus norvegicus; assay: Tested in vivo for the biodistribution in rat uterus/blood at 1 hour after intravenous dose of 50 microCi of the drug and 15 ug of estradiol; assay type: ADME, organism-based
In short: (§1)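 Female Sprague-Dawley rats, 25 days old (~40–53 g), ether-anesthetized, given the 18F-labeled estrogen iv via femoral vein in 10% ethanol saline. […] Others were sacrificed by decapitation at 1 or 3 h. Blood and organs were excised, weighed and gamma counted as % injected dose/g, mean ± SD, typically n = 5 (4–6).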

[7] = tested on: Rattus norvegicus; assay: Tested in vivo for the biodistribution in rat uterus/muscle after 3 hours following an intravenous dose of 50 microCi of drug in 10%ethanol saline; assay type: ADME, organism-based, Muscle tissue; in short: as §1
[8] = tested on: Rattus norvegicus; assay: Tested in vivo for the biodistribution in rat uterus/muscle at 1 hour after intravenous dose of 50 microCi of drug in 10%ethanol saline; assay type: ADME, organism-based, Muscle tissue; in short: as §1
[9] = tested on: Rattus norvegicus; assay: Tested in vivo for the biodistribution in rat uterus/muscle at 1 hour after intravenous dose of 50 microCi of the drug and 15 ug of estradiol; assay type: ADME, organism-based, Muscle tissue; in short: as §1
[10] = tested on: Rattus norvegicus; assay: Tested in vivo for the biodistribution in blood of female rat after 3 hours following an intravenous dose of 50 microCi of drug in 10%ethanol saline; assay type: ADME, organism-based
In short: (§2)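 Ether-anesthetized 25-day-old female Sprague-Dawley rats (~40–53 g) got the [18F] tracer in 10% ethanol saline via femoral vein. Rats were decapitated at 1 or 3 h, and blood and organs were weighed and gamma-counted. Values are % injected dose/g as mean ± SD, n = 5 per time point.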

[11] = tested on: Rattus norvegicus; assay: Tested in vivo for the biodistribution in rat bone at 1 hour after intravenous dose of 50 microCi of drug in 10%ethanol saline; assay type: ADME, organism-based, Bone element; in short: as §2
[12] = tested on: Rattus norvegicus; assay: Tested in vivo for the biodistribution in rat bone at 1 hour after intravenous dose of 50 microCi of the drug and 15 ug of estradiol; assay type: ADME, organism-based, Bone element
[13] = tested on: Rattus norvegicus; assay: Tested in vivo for the biodistribution in rat fat after 3 hours following an intravenous dose of 50 microCi of drug in 10%ethanol saline; assay type: ADME, organism-based, Adipose tissue; in short: as §2
[14] = tested on: Rattus norvegicus; assay: Tested in vivo for the biodistribution in rat ovaries after 3 hours following an intravenous dose of 50 microCi of drug in 10%ethanol saline; assay type: ADME, organism-based, Female gonad
In short: (§3)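 Immature (25-day-old) female Sprague-Dawley rats, ether-anesthetized, given the fluorine-18-labeled estrogen by femoral vein injection in 10% ethanol saline. […] Other groups were killed by decapitation at 1 or 3 h. Blood and organs were weighed and gamma-counted. Data are % injected dose/g, mean ± SD, typically n = 5 per group.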

[15] = tested on: Rattus norvegicus; assay: Tested in vivo for the biodistribution in rat ovaries at 1 hour after intravenous dose of 50 microCi of drug in 10%ethanol saline; assay type: ADME, organism-based, Female gonad; in short: as §3
[16] = tested on: Rattus norvegicus; assay: Tested in vivo for the biodistribution in rat ovaries at 1 hour after intravenous dose of 50 microCi of the drug and 15 ug of estradiol; assay type: ADME, organism-based, Female gonad; in short: as §3
[17] = tested on: Rattus norvegicus; assay: Tested in vivo for the biodistribution in rat muscle after 3 hours following an intravenous dose of 50 microCi of drug in 10%ethanol saline; assay type: ADME, organism-based, Muscle tissue; in short: as §3
[18] = tested on: Rattus norvegicus; assay: Tested in vivo for the biodistribution in rat muscle at 1 hour after intravenous dose of 50 microCi of drug in 10%ethanol saline; assay type: ADME, organism-based, Muscle tissue; in short: as §3
[19] = tested on: Rattus norvegicus; assay: Tested in vivo for the biodistribution in rat muscle at 1 hour after intravenous dose of 50 microCi of the drug and 15 ug of estradiol; assay type: ADME, organism-based, Muscle tissue; in short: as §3
[20] = tested on: Rattus norvegicus; assay: Tested in vivo for the biodistribution in rat thymus after 3 hours following an intravenous dose of 50 microCi of drug in 10%ethanol saline; assay type: ADME, organism-based; in short: as §3
[21] = tested on: Rattus norvegicus; assay: Tested in vivo for the biodistribution in rat thymus at 1 hour after intravenous dose of 50 microCi of drug in 10%ethanol saline; assay type: ADME, organism-based; in short: as §3
[22] = tested on: Rattus norvegicus; assay: Tested in vivo for the biodistribution in rat thymus at 1 hour after intravenous dose of 50 microCi of the drug and 15 ug of estradiol; assay type: ADME, organism-based; in short: as §3
[23] = tested on: Rattus norvegicus; assay: Tested in vivo for the biodistribution in rat uterus after 3 hours following an intravenous dose of 50 microCi of drug in 10%ethanol saline; assay type: ADME, organism-based; in short: as §3
[24] = tested on: Rattus norvegicus; assay: Tested in vivo for the biodistribution in rat uterus at 1 hour after intravenous dose of 50 microCi of drug in 10%ethanol saline; assay type: ADME, organism-based; in short: as §1
[25] = tested on: Rattus norvegicus; assay: Tested in vivo for the biodistribution in rat uterus at 1 hour after intravenous dose of 50 microCi of the drug and 15 ug of estradiol; assay type: ADME, organism-based; in short: as §1
[26] = tested on: Rattus norvegicus; assay: Tested in vivo for the biodistribution in rat uterus/blood after 3 hours following an intravenous dose of 50 microCi of drug in 10%ethanol saline; assay type: ADME, organism-based; in short: as §1
[27] = tested on: Rattus norvegicus; assay: Tested in vivo for the biodistribution in blood of female rat at 1 hour after intravenous dose of 50 microCi of drug in 10%ethanol saline; assay type: ADME, organism-based; in short: as §2
[28] = tested on: Rattus norvegicus; assay: Tested in vivo for the biodistribution in blood of female rat at 1 hour after intravenous dose of 50 microCi of the drug and 15 u g of estradiol; assay type: ADME, organism-based
[29] = tested on: Rattus norvegicus; assay: Tested in vivo for the biodistribution in rat bone after 3 hours following an intravenous dose of 50 microCi of drug in 10%ethanol saline; assay type: ADME, organism-based, Bone element; in short: as §2
[30] = tested on: Rattus norvegicus; assay: Tested in vivo for the biodistribution in rat fat at 1 hour after intravenous dose of 50 microCi of drug in 10%ethanol saline; assay type: ADME, organism-based, Adipose tissue; in short: as §2
[31] = tested on: Rattus norvegicus; assay: Tested in vivo for the biodistribution in rat fat at 1 hour after intravenous dose of 50 microCi of the drug and 15 ug of estradiol; assay type: ADME, organism-based, Adipose tissue
[32] = tested on: Rattus norvegicus; assay: Tested in vivo for the biodistribution in rat kidney after 3 hours following an intravenous dose of 50 microCi of drug in 10%ethanol saline; assay type: ADME, organism-based; in short: as §2
[33] = tested on: Rattus norvegicus; assay: Tested in vivo for the biodistribution in rat kidney at 1 hour after intravenous dose of 50 microCi of drug in 10%ethanol saline; assay type: ADME, organism-based; in short: as §2
[34] = tested on: Rattus norvegicus; assay: Tested in vivo for the biodistribution in rat kidney at 1 hour after intravenous dose of 50 microCi of the drug and 15 u g of estradiol; assay type: ADME, organism-based; in short: as §3
[35] = tested on: Rattus norvegicus; assay: Tested in vivo for the biodistribution in rat liver after 3 hours following an intravenous dose of 50 microCi of drug in 10%ethanol saline; assay type: ADME, organism-based; in short: as §3
[36] = tested on: Rattus norvegicus; assay: Tested in vivo for the biodistribution in rat liver at 1 hour after intravenous dose of 50 microCi of drug in 10%ethanol saline; assay type: ADME, organism-based; in short: as §3
[37] = tested on: Rattus norvegicus; assay: Tested in vivo for the biodistribution in rat liver at 1 hour after intravenous dose of 50 microCi of the drug and 15 u g of estradiol; assay type: ADME, organism-based; in short: as §3
[38] = tested on: Rattus norvegicus; assay: Tested in vivo for the biodistribution in rat uterus/blood at 1 hour after intravenous dose of 50 microCi of drug in 10%ethanol saline; assay type: ADME, organism-based; in short: as §1

logP [1]: 4.28
relative binding affinity (RBA) [2]: 0.347
relative binding affinity (RBA) [3]: 41.2
NSB [4]: 2.86
BSI [5]: 331
Compound: C#C[C@]1(O)CC[C@H]2[C@@H]3CCc4cc(O)ccc4[C@H]3C(CC)C[C@@]21C (stereo partly drawn)

Injected [6]: 4.03%
Injected [7]: 23.55%
Injected [8]: 11.41%
Injected [9]: 3.5%
Injected [10]: 0.144%
Injected [11]: 1.365%
Injected [12]: 1.037%
Injected [13]: 1.805%
Injected [14]: 3.115%
Injected [15]: 3.934%
Injected [16]: 1.712%
Injected [17]: 0.382%
Injected [18]: 0.725%
Injected [19]: 0.262%
Injected [20]: 0.493%
Injected [21]: 0.815%
Injected [22]: 0.277%
Injected [23]: 9.09%
Injected [24]: 8.2%
Injected [25]: 0.88%
Injected [26]: 64.53%
Injected [27]: 0.264%
Injected [28]: 0.227%
Injected [29]: 1.606%
Injected [30]: 3.375%
Injected [31]: 2.174%
Injected [32]: 1.03%
Injected [33]: 1.886%
Injected [34]: 0.709%
Injected [35]: 4.003%
Injected [36]: 4.023%
Injected [37]: 3.888%
logP [1]: 4.12
relative binding affinity (RBA) [2]: 0.147
relative binding affinity (RBA) [3]: 11
Injected [38]: 33.61%
NSB [4]: 2.43
BSI [5]: 189
Compound: C#C[C@]1(O)[C@@H](F)C[C@H]2[C@@H]3CCc4cc(O)ccc4[C@H]3[C@@H](CC)C[C@@]21C
